From ChEMBL document CHEMBL1811821, “Cystic fibrosis: a new target for 4-Imidazo[2,1-b]thiazole-1,4-dihydropyridines” (J Med Chem, 2011)
Calls of active or inactive are those of the source. The rule behind the calls is not given here.

Key:
Aorta [1] = assay: Vasorelaxant activity in potassium depolarized guinea pig aortic strip assessed as inhibition of calcium-induced contraction at 10^-6 M; assay type: functional; details: Cavia porcellus
Outline: (§1)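 Guinea pig aortic strips depolarized with 80 mM K+, with cumulative drug addition. Relaxation given as mean ± SEM. […] Student's t-test against control, P < 0.05.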

[2] = Binding affinity to CFTR F508 deletion mutant expressed in forskolin-stimulated FRT cells assessed as increase in iodine influx measured as YFP quenching rate after 24 hrs by fluorescence assay; assay type: cell-based
Outline: (§2)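 ΔF508-CFTR and halide-sensitive YFP coexpressed in FRT cells, held at 27 °C for 24 h for rescue, then stimulated 30–40 min with 20 μM forskolin with or without compound at 0.2, 2 and 20 μM. Fluorescence read before and after I– addition (100 mM final). Normalized decay fitted exponentially for maximal quenching rate; dose–response fitted with Hill equation for potency and maximal effect. Three independent determinations.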

[3] = Negative ionotropic activity against potassium-induced contraction in guinea pig left atrium assessed as […] at 10^-4 M relative to control; assay type: functional; details: Cavia porcellus, Cardiac atrium
Outline: (§3)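 Isolated guinea pig left atrium paced at 1 Hz. Drugs added cumulatively. Negative inotropic effect expressed as percent change from control, n = 5–6. […] Student's t-test against control at each concentration, P < 0.05. Mean ± SEM.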

[4] = system: Cystic fibrosis transmembrane conductance regulator (Homo sapiens), P13569 [F508del]; assay: Activity at CFTR F508 deletion mutant expressed in forskolin-stimulated FRT cells assessed as maximal increase in iodine influx measured as YFP quenching rate at 0.2 uM after 24 hrs by fluorescence assay; assay type: cell-based; outline: as §2
[5] = Negative ionotropic activity in potassium depolarized guinea pig longitudinal smooth muscle assessed as inhibition of calcium-induced contraction; assay type: functional, Cavia porcellus
Cavia porcellus [6] = organism: Cavia porcellus; assay: Negative ionotropic activity in potassium depolarized guinea pig longitudinal smooth muscle assessed as inhibition of calcium-induced contraction at 10^-8 M; assay type: functional
[7] = Negative ionotropic activity against potassium-induced contraction in guinea pig left atrium assessed as decrease in developed tension; details: Cavia porcellus, Cardiac atrium
Aorta [8] = assay: Vasorelaxant activity in potassium depolarized guinea pig aortic strip assessed as inhibition of calcium-induced contraction; assay type: functional, tissue-based; details: Cavia porcellus; outline: as §1
[9] = Bronchodilatory activity in guinea pig trachea assessed as inhibition of carbachol-induced contraction at 10^-5 M; assay type: functional; details: Cavia porcellus
[10] = system: Cystic fibrosis transmembrane conductance regulator (Homo sapiens), P13569 [F508del]; assay: Activity at CFTR F508 deletion mutant expressed in forskolin-stimulated FRT cells assessed as maximal increase in iodine influx measured as YFP quenching rate after 24 hrs by fluorescence assay; assay type: cell-based; outline: as §2
[11] = Negative chronotropic activity against potassium-induced contraction in guinea pig right atrium assessed as decrease atrial rate at 10^-4 M relative to control; assay type: functional; details: Cavia porcellus, Cardiac atrium
Outline: (§4)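 Spontaneously beating isolated guinea pig right atrium, pretreatment rate 165–190 beats/min. Drugs added cumulatively. Decrease in atrial rate expressed as percent change from control, n = 7–8. […] Control versus treated tested at each concentration by Student's t-test, P < 0.05. Mean ± SEM.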

[12] = Negative chronotropic activity against potassium-induced contraction in guinea pig right atrium assessed as decrease atrial rate; assay type: functional, tissue-based; details: Cavia porcellus, Cardiac atrium; outline: as §4
[13] = Negative chronotropic activity against potassium-induced contraction in guinea pig right atrium assessed as decrease atrial rate at 10^-7 M relative to control; assay type: functional; details: Cavia porcellus, Cardiac atrium
Outline: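 Isolated spontaneously beating guinea pig right atrium with pretreatment heart rate of 165–190 beats/min. Compound was added cumulatively. Atrial rate decrease at the stated concentration is given as percent change from control, mean ± SEM, n = 7–8. Control versus treated values at each concentration were compared by Student's t-test at P < 0.05.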

Cavia porcellus [14] = organism: Cavia porcellus; assay: […] activity in potassium depolarized guinea pig longitudinal smooth muscle assessed as inhibition of calcium-induced contraction at 5 X 10^-9 M; assay type: functional
[15] = Bronchodilatory activity in guinea pig trachea assessed as inhibition of carbachol-induced contraction; assay type: functional, tissue-based, Cavia porcellus
[16] = Negative ionotropic activity against potassium-induced contraction in guinea pig left atrium assessed as […] at 10^-5 M relative to control; assay type: functional; details: Cavia porcellus, Cardiac atrium; outline: as §3
Cavia porcellus [17] = organism: Cavia porcellus; assay: Negative ionotropic activity in potassium depolarized guinea pig longitudinal smooth muscle assessed as inhibition of calcium-induced contraction at 10^-7 M; assay type: functional
[18] = Negative chronotropic activity against potassium-induced contraction in guinea pig right atrium assessed as decrease atrial rate at 10^-6 M relative to control; assay type: functional; details: Cavia porcellus, Cardiac atrium; outline: as §4
Aorta [19] = assay: Vasorelaxant activity in potassium depolarized guinea pig aortic strip assessed as inhibition of calcium-induced contraction at 10^-4 M; assay type: functional; details: Cavia porcellus; outline: as §1
[20] = Bronchodilatory activity in guinea pig trachea assessed as inhibition of carbachol-induced contraction at 10^-4 M; assay type: functional; details: Cavia porcellus
[21] = Negative ionotropic activity against potassium-induced contraction in guinea pig left atrium assessed as […] at 5 X 10^-6 M relative to control; assay type: functional; details: Cavia porcellus, Cardiac atrium; outline: as §3
Cavia porcellus [22] = organism: Cavia porcellus; assay: Negative ionotropic activity in potassium depolarized guinea pig longitudinal smooth muscle assessed as inhibition of calcium-induced contraction at 5 X 10^-5 M; assay type: functional
Aorta [23] = assay: Vasorelaxant activity in potassium depolarized guinea pig aortic strip assessed as inhibition of calcium-induced contraction at 5 X 10^-5 M; assay type: functional; details: Cavia porcellus; outline: as §1
[24] = Ratio EC50 for negative chronotropic activity against potassium-induced contraction in guinea pig right atrium to EC50 for negative […] activity against potassium-induced contraction in guinea pig left atrium; assay type: functional, Cavia porcellus, Cardiac atrium
[25] = Bronchodilatory activity in guinea pig trachea assessed as inhibition of carbachol-induced contraction at 10^-7 M; assay type: functional; details: Cavia porcellus
Cavia porcellus [26] = organism: Cavia porcellus; assay: Negative ionotropic activity in potassium depolarized guinea pig longitudinal smooth muscle assessed as inhibition of calcium-induced contraction at 5 X 10^-7 M; assay type: functional
Cavia porcellus [27] = organism: Cavia porcellus; assay: Negative ionotropic activity in potassium depolarized guinea pig longitudinal smooth muscle assessed as inhibition of calcium-induced contraction at 10^-6 M; assay type: functional
[28] = Negative chronotropic activity against potassium-induced contraction in guinea pig right atrium assessed as decrease atrial rate at 10^-5 M relative to control; assay type: functional; details: Cavia porcellus, Cardiac atrium; outline: as §4
[29] = Negative ionotropic activity against potassium-induced contraction in guinea pig left atrium assessed as […] at 5 X 10^-5 M relative to control; assay type: functional; details: Cavia porcellus, Cardiac atrium; outline: as §3
Cavia porcellus [30] = organism: Cavia porcellus; assay: Negative ionotropic activity in potassium depolarized guinea pig longitudinal smooth muscle assessed as inhibition of calcium-induced contraction at 3 X 10^-7 M; assay type: functional
[31] = Ratio EC50 for nifedipine to compound for negative […] activity against potassium-induced contraction in left atrium of guinea pig; assay type: functional, Cavia porcellus, Cardiac atrium
Aorta [32] = assay: Vasorelaxant activity in potassium depolarized guinea pig aortic strip assessed as inhibition of calcium-induced contraction at 5 X 10^-7 M; assay type: functional; details: Cavia porcellus; outline: as §1
[33] = Negative ionotropic activity against potassium-induced contraction in guinea pig left atrium assessed as […] at 10^-7 M relative to control; assay type: functional; details: Cavia porcellus, Cardiac atrium; outline: as §3
[34] = Negative chronotropic activity against potassium-induced contraction in guinea pig right atrium assessed as decrease atrial rate at 5 X 10^-7 M relative to control; assay type: functional; details: Cavia porcellus, Cardiac atrium; outline: as §4
Cavia porcellus [35] = organism: Cavia porcellus; assay: Negative ionotropic activity in potassium depolarized guinea pig longitudinal smooth muscle assessed as inhibition of calcium-induced contraction at 10^-5 M; assay type: functional
[36] = Negative ionotropic activity against potassium-induced contraction in guinea pig left atrium assessed as […] at 5 X 10^-7 M relative to control; assay type: functional; details: Cavia porcellus, Cardiac atrium; outline: as §3
Aorta [37] = assay: Vasorelaxant activity in potassium depolarized guinea pig aortic strip assessed as inhibition of calcium-induced contraction at 10^-5 M; assay type: functional; details: Cavia porcellus; outline: as §1
[38] = Ratio IC50 for nifedipine to compound for bronchodilatory activity in guinea pig trachea assessed as carbachol-induced contraction; assay type: functional, Cavia porcellus
[39] = system: Cystic fibrosis transmembrane conductance regulator (Homo sapiens), P13569 [F508del]; assay: Activity at CFTR F508 deletion mutant expressed in forskolin-stimulated FRT cells assessed as maximal increase in iodine influx measured as YFP quenching rate after 24 hrs by fluorescence assay relative to nifedipine; assay type: cell-based; outline: as §2

Cystic fibrosis transmembrane conductance regulator (Homo sapiens), P13569 [F508del], sequence (P13569 as listed by the source): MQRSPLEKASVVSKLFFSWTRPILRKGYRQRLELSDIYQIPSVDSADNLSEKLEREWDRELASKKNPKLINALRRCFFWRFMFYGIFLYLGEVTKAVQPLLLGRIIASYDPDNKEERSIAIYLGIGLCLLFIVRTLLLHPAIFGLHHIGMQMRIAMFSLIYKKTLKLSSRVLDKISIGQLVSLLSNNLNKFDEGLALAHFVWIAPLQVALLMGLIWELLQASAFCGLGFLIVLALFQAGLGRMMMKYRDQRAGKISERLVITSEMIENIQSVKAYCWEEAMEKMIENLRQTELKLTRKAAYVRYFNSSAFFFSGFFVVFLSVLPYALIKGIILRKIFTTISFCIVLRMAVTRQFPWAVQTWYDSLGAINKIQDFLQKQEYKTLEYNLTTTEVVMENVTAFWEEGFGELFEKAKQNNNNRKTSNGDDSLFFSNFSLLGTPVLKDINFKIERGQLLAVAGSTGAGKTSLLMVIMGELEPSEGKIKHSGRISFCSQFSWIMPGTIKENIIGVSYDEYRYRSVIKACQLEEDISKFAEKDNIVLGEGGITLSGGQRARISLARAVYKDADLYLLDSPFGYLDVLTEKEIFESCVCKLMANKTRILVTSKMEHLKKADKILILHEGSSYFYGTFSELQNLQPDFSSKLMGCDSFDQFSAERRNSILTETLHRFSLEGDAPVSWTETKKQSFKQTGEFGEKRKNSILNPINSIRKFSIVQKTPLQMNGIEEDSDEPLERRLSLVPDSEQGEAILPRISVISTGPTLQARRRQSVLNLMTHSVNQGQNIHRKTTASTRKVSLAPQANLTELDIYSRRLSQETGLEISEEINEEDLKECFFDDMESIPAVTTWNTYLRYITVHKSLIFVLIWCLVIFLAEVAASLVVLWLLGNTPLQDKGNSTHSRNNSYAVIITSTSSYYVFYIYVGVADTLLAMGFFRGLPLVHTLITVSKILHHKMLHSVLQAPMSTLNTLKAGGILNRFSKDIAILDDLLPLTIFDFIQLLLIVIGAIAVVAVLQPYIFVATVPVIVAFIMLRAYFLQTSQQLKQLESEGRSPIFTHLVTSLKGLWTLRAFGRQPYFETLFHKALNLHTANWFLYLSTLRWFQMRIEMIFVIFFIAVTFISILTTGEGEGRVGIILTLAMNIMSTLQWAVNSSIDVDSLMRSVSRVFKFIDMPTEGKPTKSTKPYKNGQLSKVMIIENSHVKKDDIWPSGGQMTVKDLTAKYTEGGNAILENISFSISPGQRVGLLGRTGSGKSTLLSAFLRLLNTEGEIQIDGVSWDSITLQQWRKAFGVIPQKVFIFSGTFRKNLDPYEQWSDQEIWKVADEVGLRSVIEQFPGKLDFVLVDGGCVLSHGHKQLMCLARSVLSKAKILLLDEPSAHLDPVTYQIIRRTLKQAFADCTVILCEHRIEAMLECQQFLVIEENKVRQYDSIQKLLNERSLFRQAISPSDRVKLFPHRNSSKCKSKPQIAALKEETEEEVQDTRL

## COC(=O)C1=C(C)NC(C)=C(C(=O)OC)C1c1c(-c2ccc(OC(F)(F)F)cc2)nc2sccn12
Aorta [1]
  inhibition at 1 µM: 60%
[2]
  Kd: 3500 nM
[3]
  inhibition at 100 µM: 89%
[4]
  Activity: inactive
[5]
  IC50: 3.3 nM
Cavia porcellus [6]
  inhibition: 73%
[7]
  EC50: 2330 nM
Aorta [8]
  IC50: 16 nM
[9]
  inhibition at 10 µM: 26%
[10]
  Emax: 64 ms-1
[11]
  inhibition at 100 µM: 33%

## COC(=O)C1=C(C)NC(C)=C(C(=O)OC)C1c1ccccc1[N+](=O)[O-] [NIFEDIPINE]
[12]
  EC50: 39 nM
Aorta [1]
  inhibition at 1 µM: 82%
[13]
  inhibition at 0.1 µM: 85%
[2]
  Kd: 2900 nM
Cavia porcellus [14]
  inhibition: 70%
[7]
  EC50: 260 nM
[15]
  IC50: 96 nM
Aorta [8]
  IC50: 9 nM
[16]
  inhibition at 10 µM: 97%
[9]
  inhibition at 10 µM: 62%
[10]
  Emax: 58 ms-1

## CCOC(=O)C1=C(C)NC(C)=C(C(=O)OCC)C1c1c(C(F)(F)F)nc2sccn12
[2]
  Kd: 19400 nM
Cavia porcellus [17]
  inhibition: 90%
[3]
  inhibition at 100 µM: 93%
[4]
  Activity: inactive
[5]
  IC50: 14 nM
[18]
  inhibition at 1 µM: 40%
[7]
  EC50: 1070 nM
[15]
  IC50: 1110 nM
Aorta [19]
  inhibition at 100 µM: 48%
[20]
  inhibition at 100 µM: 77%
[10]
  Emax: 60 ms-1

## O=c1c(-c2ccc(O)cc2)coc2cc(O)cc(O)c12 [GENISTEIN]
[12]
  EC50: 44500 nM
[5]
  IC50: 9950 nM
[7]
  EC50: 28 nM
[21]
  inhibition at 5 µM: 71%
Cavia porcellus [22]
  inhibition: 84%
[9]
  inhibition at 10 µM: 14%
[10]
  Emax: 61 ms-1
Aorta [23]
  inhibition at 50 µM: 22%
[11]
  inhibition at 100 µM: 68%

## COC(=O)C1=C(C)NC(C)=C(C(=O)OC)C1c1c(-c2cccc(C(F)(F)F)c2)nc2sccn12
[2]
  Kd: 2800 nM
[4]
  Activity: inactive
[5]
  IC50: 36 nM
[24]
  Ratio EC50: 12
[10]
  Emax: 65 ms-1
[25]
  inhibition at 0.1 µM: 19%
Cavia porcellus [26]
  inhibition: 96%

## C=CCOC(=O)C1=C(C)NC(C)=C(C(=O)OCC=C)C1c1c(-c2ccc(C(F)(F)F)cc2)nc2sc(C)c(C)n12
[12]
  EC50: 8960 nM
[2]
  Kd: 320 nM
[4]
  Activity: inactive
[5]
  IC50: 460 nM
[7]
  EC50: 270 nM
Cavia porcellus [27]
  inhibition: 72%
[24]
  Ratio EC50: 33
Aorta [19]
  inhibition at 100 µM: 32%
[28]
  inhibition at 10 µM: 52%
[29]
  inhibition at 50 µM: 93%
[10]
  Emax: 42 ms-1

## COC(=O)C1=C(C)NC(C)=C(C(=O)OC)C1c1c(C(F)(F)F)nc2sccn12
[2]
  Kd: 28300 nM
[4]
  Activity: inactive
[5]
  IC50: 210 nM
Cavia porcellus [30]
  inhibition: 70%
[10]
  Emax: 60 ms-1

## COC(=O)C1=C(C)NC(C)=C(C(=O)OC)C1c1c(-c2ccc(C(F)(F)F)cc2)nc2sccn12
[13]
  inhibition at 0.1 µM: 33%
[2]
  Kd: 3200 nM
[4]
  Activity: inactive
[5]
  IC50: 4.6 nM
Cavia porcellus [6]
  inhibition: 69%
[7]
  EC50: 120 nM
[15]
  IC50: 61 nM
[31]
  Ratio EC50: 2.6
[16]
  inhibition at 10 µM: 96%
[9]
  inhibition at 10 µM: 67%
[10]
  Emax: 64 ms-1
Aorta [32]
  inhibition at 0.5 µM: 36%

## CCOC(=O)C1=C(C)NC(C)=C(C(=O)OCC)C1c1c(-c2ccc(C(F)(F)F)cc2)nc2sccn12
[12]
  EC50: 150 nM
[2]
  Kd: 180 nM
[4]
  Activity: inactive
[5]
  IC50: 0.88 nM
[33]
  inhibition at 0.1 µM: 90%
Cavia porcellus [14]
  inhibition: 83%
[7]
  EC50: 33 nM
[34]
  inhibition at 0.5 µM: 64%
[15]
  IC50: 130 nM
Aorta [19]
  inhibition at 100 µM: 6%
[9]
  inhibition at 10 µM: 57%
[10]
  Emax: 42 ms-1

## C=CCOC(=O)C1=C(C)NC(C)=C(C(=O)OCC=C)C1c1ccc(C(C)(C)C)cc1
[2]
  Kd: 170 nM
[5]
  IC50: 1850 nM
[7]
  EC50: 2.2 nM
[15]
  IC50: 0.59 nM
Cavia porcellus [35]
  inhibition: 52%
[36]
  inhibition at 0.5 µM: 71%
[28]
  inhibition at 10 µM: 5%
Aorta [37]
  inhibition at 10 µM: 12%
[9]
  inhibition at 10 µM: 68%
[38]
  Ratio IC50: 163
[10]
  Emax: 56 ms-1
[39]
  Ratio: 17
